From publication PMC10948974 (Nature chemical biology, 2023)

What was measured:
[1] = target: 14–3–3–NL + MEK1 + BRAF-R509H (Homo sapiens, UniProt Q02750); test: 14–3–3–NL NanoBRET assay with dimer mutant BRAF-R509H; type: binding; settings: 14–3–3–NL–Tram-bo assay configuration
[2] = target: 14–3–3–NL + MEK1 + KSR1-R665H (Homo sapiens, UniProt Q02750); test: 14–3–3–NL NanoBRET assay with dimer mutant KSR1-R665H; type: binding; settings: 14–3–3–NL–Tram-bo assay configuration
MEK1–KSR1 = MEK1–KSR1 (Homo sapiens, UniProt Q02750); test: Co-IP of MEK1 and FLAG-tagged KSR1 from treated HEK293T cells; type: cell-based; settings: 1 μM compound, 24 h
In short: (§1)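 HEK293T cells (350,000/well) were transfected 24 h after seeding using Fugene HD. FLAG-BRAF or FLAG-KSR1 was given at 1 μg ml−1 for FLAG pulldown, or 0.5 μg ml−1 for endogenous MEK1 pulldown, each with 9 μg ml−1 carrier DNA. After 24 h, cells got 1 μM compound (0.1% DMSO) for 24 h. 100 μg of lysate was captured on anti-FLAG, anti-MEK1 or normal IgG beads (1 h, 4 °C), then eluted and western blotted for BRAF, MEK1 and FLAG.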

MEK1–NL + BRAF-V600E = MEK1–NL + BRAF-V600E (Homo sapiens, UniProt Q02750); test: MEK1–NL NanoBRET coexpression assay with BRAF-V600E; type: binding; settings: 1 μM Tram-bo
MEK1–BRAF = MEK1–BRAF (Homo sapiens, UniProt Q02750); test: Co-IP of MEK1 and FLAG-tagged BRAF from treated HEK293T cells; type: cell-based; settings: 1 μM compound, 24 h
In short: as §1

[3] = target: 14–3–3–NL + MEK1 + CRAF-R401H (Homo sapiens, UniProt Q02750); test: 14–3–3–NL NanoBRET assay with dimer mutant CRAF-R401H; type: binding; settings: 14–3–3–NL–Tram-bo assay configuration

| change in potency, BRAF-R509H versus BRAF [1] | change in potency, KSR1-R665H versus KSR1 [2] | effect on MEK1–KSR1 interaction (co-IP) (MEK1–KSR1) | decrease in potency (calculated Ki) with BRAF-V600E versus WT BRAF (MEK1–NL + BRAF-V600E) | effect on MEK1–BRAF interaction (co-IP) (MEK1–BRAF) | change in potency, CRAF-R401H versus CRAF [3] | Molecule |
| --- | --- | --- | --- | --- | --- | --- |
| significant increase in potency | decrease in potency | – | – | – | – | O=C(c1ccc(F)c(F)c1Nc1ccc(I)cc1F)N1CC(O)([C@@H]2CCCCN2)C1 [cobimetinib] |
| insensitive | – | stabilized | ~ 100 fold | stabilized | – | CNS(=O)(=O)Nc1nccc(Cc2c(C)c3ccc(Oc4ncccn4)cc3oc2=O)c1F [CH5126766] |
| insensitive | decrease in potency | stabilized | – | stabilized | decrease in potency | trametiglue |

| Molecule | change in potency, BRAF-R509H versus BRAF [1] | change in potency, KSR1-R665H versus KSR1 [2] | effect on MEK1–KSR1 interaction (co-IP) (MEK1–KSR1) | decrease in potency (calculated Ki) with BRAF-V600E versus WT BRAF (MEK1–NL + BRAF-V600E) | effect on MEK1–BRAF interaction (co-IP) (MEK1–BRAF) | change in potency, CRAF-R401H versus CRAF [3] |
| --- | --- | --- | --- | --- | --- | --- |
| CC(=O)Nc1cccc(-n2c(=O)n(C3CC3)c(=O)c3c(Nc4ccc(I)cc4F)n(C)c(=O)c(C)c32)c1 [trametinib] | insensitive | small but significant decrease in potency | – | – | specifically reduced | – |
